Data set [1] deals with EBC-1 cells. Put plainly: Cell proliferation inhibition assay. In kind it is cell-based.
The target in data set [2] is T1, c-MET (Homo sapiens, UniProt P08581). In kind it is cell-based. Particulars: Western blot, EBC-1 and Hs746T cells. For orientation: Immunoblotting shows a protein as a band on a membrane.
Data set [3] deals with T1, c-MET. In words: biochemical. In kind it is binding.
The nature of data set [4]: Pharmacokinetic study in rats. To be noted: male, Sprague-Dawley, rat, in vivo, iv, 1 mg/kg, CL. More on the design: species or system Male Sprague–Dawley (SD) rats.
Another data set concerns HepG2 cells. In words: Cell proliferation inhibition assay. In kind it is cell-based. To be noted: Homo sapiens, HepG2, 72 h, read-out: IC50 HepG2.
A further data set deals with Hs746T cells. Put plainly: Cell proliferation inhibition assay. The data set is classed as cell-based. Particulars: Homo sapiens, 72 h, read-out: IC50 Hs746T, c-MET-sensitive, 72 h.
The test system of a further data set is A549 cells. Put plainly: Cell proliferation inhibition assay. In kind it is cell-based. Particulars: Homo sapiens, A549, 72 h, read-out: IC50 A549.
Data set [5] relates to EBC-1 cells. In words: Cell apoptosis by flow cytometry. To be noted: 48 h. The data set is classed as cell-based. (In flow cytometry, cells or beads pass a laser one at a time.)
In another data set the test system is EBC-1 xenograft tumors. In words: EBC-1 xenograft tumor growth model. In kind it is in vivo, BALB/c nude mice. To be noted: 10 mg/kg, i.p., qd, 10 days. A digest of the protocol: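 Six-week-old BALB/c nude mice (SPF) received 5 × 10^6 EBC-1 cells subcutaneously in the dorsal flank. At about 80 mm3 they were grouped and dosed at 10 mg/kg i.p. once daily for 10 days; vehicle was 10% DMSO/10% PEG300/5% Tween 80/75% H2O. Calipers and body weight were read every 2 days. V = L×W²/2, and TGI used median volumes. Tumors were weighed at the end, n = 6.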

T1 sequence (P08581 25-1390): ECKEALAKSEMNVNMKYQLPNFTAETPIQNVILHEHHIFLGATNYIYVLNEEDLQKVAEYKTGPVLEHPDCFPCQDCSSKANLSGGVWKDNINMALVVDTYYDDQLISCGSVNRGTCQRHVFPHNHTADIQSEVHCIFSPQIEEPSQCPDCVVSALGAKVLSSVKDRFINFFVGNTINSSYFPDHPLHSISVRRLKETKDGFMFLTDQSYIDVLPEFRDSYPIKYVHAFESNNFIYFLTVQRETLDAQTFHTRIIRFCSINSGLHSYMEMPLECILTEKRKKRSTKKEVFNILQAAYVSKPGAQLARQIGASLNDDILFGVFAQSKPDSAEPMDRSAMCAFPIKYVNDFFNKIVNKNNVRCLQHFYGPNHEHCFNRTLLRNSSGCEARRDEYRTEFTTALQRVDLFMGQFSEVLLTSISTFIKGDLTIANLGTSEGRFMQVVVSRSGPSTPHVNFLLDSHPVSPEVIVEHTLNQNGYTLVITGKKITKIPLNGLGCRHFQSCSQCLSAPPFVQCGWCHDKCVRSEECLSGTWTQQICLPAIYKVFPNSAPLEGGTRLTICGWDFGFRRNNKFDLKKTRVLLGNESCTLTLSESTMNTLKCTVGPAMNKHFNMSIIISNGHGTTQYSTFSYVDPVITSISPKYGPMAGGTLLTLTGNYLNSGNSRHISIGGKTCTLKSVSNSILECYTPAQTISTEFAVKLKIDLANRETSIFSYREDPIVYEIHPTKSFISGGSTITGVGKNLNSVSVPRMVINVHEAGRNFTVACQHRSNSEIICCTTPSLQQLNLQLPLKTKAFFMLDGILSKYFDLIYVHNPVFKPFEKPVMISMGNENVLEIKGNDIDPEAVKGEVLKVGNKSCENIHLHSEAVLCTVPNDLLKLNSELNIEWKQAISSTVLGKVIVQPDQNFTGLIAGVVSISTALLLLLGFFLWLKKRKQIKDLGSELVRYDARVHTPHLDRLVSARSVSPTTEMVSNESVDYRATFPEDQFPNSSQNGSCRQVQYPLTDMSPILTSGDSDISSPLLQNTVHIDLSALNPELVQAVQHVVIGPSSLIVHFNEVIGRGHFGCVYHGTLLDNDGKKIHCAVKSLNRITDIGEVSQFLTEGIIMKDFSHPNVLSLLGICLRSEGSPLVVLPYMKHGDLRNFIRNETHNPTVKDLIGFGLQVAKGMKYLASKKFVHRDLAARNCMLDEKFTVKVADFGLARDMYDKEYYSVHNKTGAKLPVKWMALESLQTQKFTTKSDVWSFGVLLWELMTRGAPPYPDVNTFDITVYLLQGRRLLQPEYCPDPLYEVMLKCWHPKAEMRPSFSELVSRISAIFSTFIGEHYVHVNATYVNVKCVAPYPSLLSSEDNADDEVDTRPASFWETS

One may read the Kd as the free concentration of one partner at which half of the binding sites on the other are occupied at equilibrium, for simple one-to-one binding. With `CN1C(=O)CCC(N2C(=O)c3ccc(N4CCN(C(=O)CN5CCC(COc6cnc(-c7cccc(Cn8nc(-c9cccc(C#N)c9)ccc8=O)c7)nc6)CC5)CC4)cc3C2=O)C1=O` (centres unmarked) [D16], the “inhibition of cell proliferation, fold weaker than D15” value with EBC-1 cells [1] (EBC-1 and Hs746T cells) was “approximately 10 fold”. The c-MET degradation effect result at c-MET [2] is “no degradation effect”. On c-MET [3], this compound registered a Kd of 345 nM. Further, on c-MET [3] (ratio of Kd to D15), the “binding affinity, fold weaker than D15” value came to 2 fold.

What is called clearance is a measure of how efficiently the substance is removed, as volume per time. Low readings indicate a low capacity for elimination, high ones a high capacity for elimination. The term IC50 denotes the concentration that gives 50% inhibition. As for `CN1CCC(COc2cnc(-c3cccc(Cn4nc(-c5cccc(C#N)c5)ccc4=O)c3)nc2)CC1` [Tepotinib], the clearance in data set [4] was 70 mL/min/kg. Also, the IC50 in the data set on HepG2 cells was 476 ± 45 nM; with Hs746T cells, 2.63 ± 0.72 nM; in the data set with EBC-1 cells [1] (Homo sapiens, EBC-1, 72 h, read-out: IC50 EBC-1), 1.32 ± 0.39 nM; in the data set with A549 cells it was 277 ± 59 nM. For the same compound, the apoptosis rate in the data set on EBC-1 cells [5] (EBC-1, 10 nmol/L) was determined as 39.3%; with EBC-1 cells [5] (EBC-1, 100 nmol/L), 59.4%. The “tumor growth inhibition (TGI%)” value in the data set on EBC-1 xenograft tumors is on record as 71.9%.

Regarding `O=C1CCC(N2C(=O)c3ccccc3C2=O)C(=O)N1` (centres unmarked) [Thalidomide], at c-MET [2], the c-MET degradation effect entry was “none”.

For `N#Cc1cccc(-c2ccc(=O)n(Cc3cccc(-c4ncc(OCC5CCNCC5)cn4)c3)n2)c1` [compound 6], binding at c-MET [3] was put at a Kd of 9.97 nM. In other words, the single-digit nanomolar range.

(Values after PMC10326257 (Acta Pharmaceutica Sinica. B, 2023).)
